The results in this text go back to ChEMBL document CHEMBL2034933, “New quinazolinone-pyrimidine hybrids: synthesis, anti-inflammatory, and ulcerogenicity studies” (Eur J Med Chem, 2012).

The species named for one data set is Ovis aries. The experiment in a line: Selectivity ratio of IC50 for ovine COX2 to ovine COX1. Summed up:
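Ovine COX-1 and COX-2 inhibition measured with a commercial COX inhibitor screening kit following the Gierse et al. method. Selectivity expressed as the ratio IC50(COX-2)/IC50(COX-1).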

The test system of data set [1] is Rattus norvegicus. The experiment in a line: Ulcerogenic activity in fasted albino rat assessed as ulcer index at 50 mg/kg po administered qd for 3 days measured on day 4. It counts as toxicity, organism-based. More on the design: dose 50 mg/kg, route oral. The following applies: in vivo, 72 h. Summed up:
(§1)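 Albino rats of both sexes (120–150 g), five per group, fasted 20 h, then dosed orally in 1% Tween (test agents 100 mg/kg, celecoxib and diclofenac sodium 50 mg/kg). Feeding cycle: 2 h fast, 2 h feed, 20 h fast, repeated with doses on days 2 and 3. Ulcers scored 0–4. Ulcer index = %incidence/10 + mean ulcer number + mean severity.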

Data set [2] relates to Rattus norvegicus. The experiment in a line: Antiinflammatory activity in albino rat assessed as inhibition of carrageenan-induced paw edema at 50 mg/kg, po administered 1 hr prior to carrageenan-challenge measured after 3 hrs. The data set is classed as functional. Summed up:
(§2)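 Adult albino rats of both sexes (120–150 g), pre-hydrated with 3 ml water by gavage, five per group. Test agents suspended in distilled water with a few drops of Tween 80, given orally 1 h before sub-plantar injection of 50 µl 1% carrageenan into the right hind paw. Dial-gauge paw thickness taken at 0.5, 1, 2 and 3 h, with the left paw as reference. % inhibition = (Wc−Wt)/Wc × 100 against saline/Tween 80 controls.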
On the technique in general: Carrageenan injected into the paw causes an acute inflammation.

Data set [3] has as its system Rattus norvegicus. The experiment in a line: Antiinflammatory activity in albino rat assessed as inhibition of carrageenan-induced paw edema at 100 mg/kg, po administered 1 hr prior to carrageenan-challenge measured after 3 hrs. The data set is classed as functional. Summed up:
as §2

Data set [4] relates to Rattus norvegicus. Kind of data set: Antiinflammatory activity in albino rat assessed as inhibition of carrageenan-induced paw edema at 20 mg/kg, po administered 1 hr prior to carrageenan-challenge measured after 3 hrs. It counts as functional. The essentials:
(§3)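 Carrageenan rat paw oedema (albino rats of both sexes, 120–150 g), oral dosing in Tween 80 suspension 1 h before 50 µl 1% carrageenan sub-plantar injection. Inhibition read at 3 h over a three-dose series (50, 100, 200 mg/kg for test agents; 20, 50, 100 mg/kg for diclofenac sodium). IC50 given in mg/kg and µmol/kg.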

For data set [5], the system named is Rattus norvegicus. Kind of data set: Antiinflammatory activity in po dosed albino rat assessed as inhibition of carrageenan-induced paw edema administered 1 hr prior to carrageenan-challenge measured after 3 hrs. The data set is classed as functional, organism-based. The essentials: as §3
For data set [6], the system named is Rattus norvegicus. The experiment in a line: Antiinflammatory activity in albino rat assessed as inhibition of carrageenan-induced paw edema at 50 mg/kg, po administered 1 hr prior to carrageenan-challenge measured after 1 hr. The data set is classed as functional. Summed up:
as §2

The test system of data set [7] is Rattus norvegicus. Kind of data set: Antiinflammatory activity in albino rat assessed as inhibition of carrageenan-induced paw edema at 50 mg/kg, po administered 1 hr prior to carrageenan-challenge measured after 0.5 hrs. The data set is classed as functional. Summed up: as §2
The test system of data set [8] is Rattus norvegicus. The experiment in a line: Antiinflammatory activity in albino rat assessed as inhibition of carrageenan-induced paw edema at 50 mg/kg, po administered 1 hr prior to carrageenan-challenge measured after 2 hrs. The data set is classed as functional. Summed up: as §2
The test system of data set [9] is Rattus norvegicus. The experiment in a line: Antiinflammatory activity in albino rat assessed as inhibition of carrageenan-induced paw edema at 100 mg/kg, po administered 1 hr prior to carrageenan-challenge measured after 0.5 hrs. The data set is classed as functional. The essentials: as §2
In data set [10] the test system is Rattus norvegicus. The experiment in a line: Antiinflammatory activity in albino rat assessed as inhibition of carrageenan-induced paw edema at 100 mg/kg, po administered 1 hr prior to carrageenan-challenge measured after 1 hr. It counts as functional. The essentials: as §2
Data set [11] concerns Rattus norvegicus. The experiment in a line: Ulcerogenic activity in fasted albino rat assessed as ulcer index at 100 mg/kg po administered qd for 3 days measured on day 4. It counts as toxicity, organism-based. More on the design: dose 100 mg/kg, route oral. The settings on record: in vivo, 72 h. The essentials: as §1
The test system of data set [12] is Rattus norvegicus. The experiment in a line: Antiinflammatory activity in po dosed albino rat assessed as inhibition of carrageenan-induced paw edema administered 1 hr prior to carrageenan-challenge relative to diclophenac. The data set is classed as functional.
Data set [13] has as its system Rattus norvegicus. Kind of data set: Antiinflammatory activity in albino rat assessed as inhibition of carrageenan-induced paw edema at 200 mg/kg, po administered 1 hr prior to carrageenan-challenge measured after 3 hrs. It counts as functional. The essentials: as §3
In data set [14] the test system is Rattus norvegicus. Kind of data set: Antiinflammatory activity in albino rat assessed as inhibition of carrageenan-induced paw edema at 100 mg/kg, po administered 1 hr prior to carrageenan-challenge measured after 2 hrs. It counts as functional. The essentials:
as §2

Consider `Cc1ccc(-c2cc(C(F)(F)F)nn2-c2ccc(S(N)(=O)=O)cc2)cc1` [CELECOXIB], for which the Ratio IC50 in the data set filed under Ovis aries is 0.02. Also, the UI in the data set on Rattus norvegicus [1] was determined as 12.51.
As to `O=C([O-])Cc1ccccc1Nc1c(Cl)cccc1Cl.[Na+]` [DICLOFENAC SODIUM], the inhibition in vivo (commonly the percentage by which the read-out fell short of the control) at 50 mg/kg in the data set with Rattus norvegicus [2] amounted to 87.3%; in the data set with Rattus norvegicus [6] it was 83.6%; in the data set with Rattus norvegicus [7], 76.9%; in the data set with Rattus norvegicus [8] it was 87.7%. For the same molecule, the inhibition in vivo at 100 mg/kg in the data set with Rattus norvegicus [3] was found to be 91.2%. For the same molecule, the inhibition in vivo at 20 mg/kg in the data set on Rattus norvegicus [4] stood at 42.2%. Moreover, the IC50 with Rattus norvegicus [5] was determined as 45.01 mg/kg. The UI with Rattus norvegicus [1] came out at 17.02.
Regarding `N#Cc1c(-c2ccccc2)nc(SCC(=O)Nn2c(COc3ccc(Cl)cc3Cl)nc3ccccc3c2=O)[nH]c1=O`, the Ratio IC50 in the data set listed under Ovis aries worked out at 20.6. Moreover, the inhibition in vivo at 100 mg/kg with Rattus norvegicus [9] turned out to be 80.8%; in the data set on Rattus norvegicus [3], 86%; in the data set with Rattus norvegicus [10], 81.8%; in the data set with Rattus norvegicus [14], 86%. Moreover, the inhibition in vivo at 50 mg/kg in the data set on Rattus norvegicus [2] was found to be 68.4%. For the same molecule, in the data set on Rattus norvegicus [5], the IC50 came out at 86.74 mg/kg. Besides, the UI in the data set with Rattus norvegicus [11] worked out at 14.4. The “inhibition (INH)” value in the data set with Rattus norvegicus [12] is reported as more than 90%. In the data set on Rattus norvegicus [13], the inhibition in vivo at 200 mg/kg is 91.2%.
